Measured values of several laboratories.
Target: Dual specificity mitogen-activated protein kinase kinase 2 (MAP2K2, Homo sapiens, UniProt P36507)

Cc1ccc(C(=O)NCc2ccsc2)cc1C#Cc1cn(C(C)C)c2ncnc(N)c12 has an activity vs control of 81% (enzyme activity; inhibitor; 1 µM).
N#CCCc1ccc2c(c1)-c1[nH]c3ccc([N+](=O)[O-])cc3c1CC(=O)N2 has a remaining signal of 90.3% (cell-free assay; 0.5 µM).
CCOc1cc(-c2nncn2C)ccc1Nc1ncc2cc(C)nc(NCC(C)(C)C)c2n1 has an inhibition of 18% (enzyme activity; inhibitor; FRET; 1 µM).
The remaining activity of COc1cc(Nc2cnc(C#N)c(O[C@H](C)CN(C)C)n2)ncc1-c1cnn(C)c1 is reported as 57% (enzyme activity; inhibitor; radiometric; 10 µM).
With COc1cc(-c2cc(-c3ccc(N4CCNCC4)cc3)cnc2C)cc(OC)c1OC the inhibition was 8% (enzyme activity; inhibitor; 1 µM).
The remaining binding of CN1CCN(c2cnc3c(C4CCN(C(=O)c5ccc(OC(F)(F)F)cc5N)CC4)ncnc3c2)CC1 is reported as 100% (cell-free assay; competition with immobilised ligand; 1 µM).
For CCCS(=O)(=O)Nc1ccc(F)c(C(=O)c2c[nH]c3ncc(-c4ccc(Cl)cc4)cc23)c1F, the inhibition was less than 10% (enzyme activity; inhibitor; 1 µM).
With CCC1(CC)NC(=O)c2c(c3ccc(Cl)c(Cl)c3n2C)C1C#N (centres unmarked) the ΔTm was -0.4 °C (thermal stability; DSF; 10 µM).
For COc1cc2ncnc(Nc3ccc(Oc4ccccc4)cc3C)c2cc1OC, the inhibition was 41% (enzyme activity; inhibitor; 1 µM).
CCCOc1ccc([C@H]2[C@H](C(=O)O)[C@@H](c3ccc4c(c3)OCO4)CN2CC(=O)Nc2c(CC)cccc2CC)cc1 gave a remaining binding of 62% (cell-free assay; competition with immobilised ligand; 1 µM).
For FC(F)c1nc2ccccc2n1-c1nc(N2CCOCC2)nc(N2CCOCC2)n1, the remaining activity was 95% (enzyme activity; inhibitor; 10 µM).
CS(=O)(=O)N1CCCC(NC(=O)[C@H](CCC2CCCCC2)NC(=O)c2ccc(CNC(=O)c3cnc4ccccn34)cc2)C1 (some centres unmarked) has a remaining binding of 100% (cell-free assay; competition with immobilised ligand; 0.1 µM).
With O=C1NC(=O)c2cc(Nc3ccc(F)cc3)c(Nc3ccc(F)cc3)cc21 the remaining signal was 89.5% (cell-free assay; 0.5 µM).
With Cn1c2c(c3ccccc31)C(C#N)C(C)(C)NC2=O (centres unmarked) the ΔTm was -0.1 °C (thermal stability; DSF; 10 µM).
With FC(F)(F)Oc1cccc(-c2cnc3ccc(-c4ccncc4)nn23)c1 the activity vs control was 84% (enzyme activity; inhibitor; radiometric; 1 µM).
O=S(=O)(NC1CCC(c2cc(F)ccc2F)(S(=O)(=O)c2ccc(Cl)cc2)CC1)C(F)(F)F (centres unmarked) has a remaining binding of 100% (cell-free assay; competition with immobilised ligand; 1 µM).
With CC1(C)NC(=O)c2[nH]c3c(Cl)c(Cl)ccc3c2C1C#N (centres unmarked) the ΔTm was -0.4 °C (thermal stability; DSF; 10 µM).
For CS(=O)(=O)N1CCCC(NC(=O)[C@H](CCC2CCCCC2)NC(=O)c2ccc(CNc3ncnc4c3nnn4-c3ccccc3)cc2)C1 (some centres unmarked), the remaining binding was 90% (cell-free assay; competition with immobilised ligand; 0.1 µM).
With O=C(Nc1cnn(-c2csc(C(=O)NC3COC3)c2)c1)Nc1ccccc1Cl the remaining activity was 92.2% (enzyme activity; inhibitor; 5 µM).
C[C@H](NC(=O)c1cnc2n1[C@](C)(Cc1ccc(C#N)cc1)C(=O)N2c1cc(Cl)c(F)c(Cl)c1)C(=O)NC1(c2ccccn2)CC1 has a remaining binding of 90% (cell-free assay; competition with immobilised ligand; 1 µM).
The remaining signal of O=C1Nc2ccc(Cl)cc2C1=Cc1cc(Cl)c(O)c(Cl)c1 is reported as 82% (cell-free assay; 0.5 µM).
The inhibition of O=C(CSc1nc2nccnc2c(=O)n1CCc1ccccc1)Nc1nccs1 is reported as -3% (enzyme activity; inhibitor; 10 µM).
Nc1cnc(N2CCc3cc(S(=O)(=O)Nc4c(F)cc(Cl)cc4F)cc(N4CCCC4=O)c32)nc1 has a remaining binding of 92% (cell-free assay; competition with immobilised ligand; 1 µM).
Cn1c2c(Cl)c(Cl)ccc2c2cn[nH]c(=O)c21 has a ΔTm of -0.3 °C (thermal stability; DSF; 10 µM).
With Nc1ncnc2occ(-c3ccc(NC(=O)Nc4cc(C(F)(F)F)ccc4F)cc3)c12 the remaining signal was 7.1% (cell-free assay; inhibitor; 20 µM).
N#CC1c2c([nH]c3c(Cl)c(Cl)ccc23)C(=O)NC12CCCCC2 (racemic) has a ΔTm of -0.8 °C (thermal stability; DSF; 10 µM).
O=C(NCc1ncc(C(F)(F)F)cc1Cl)c1ccc2c(c1)C1(CCS(=O)(=O)CC1)[C@@H](C1CC1)N2S(=O)(=O)c1ccc(F)cc1 has a remaining binding of 78% (cell-free assay; competition with immobilised ligand; 1 µM).
Cn1c(=O)n(-c2ccc(C(C)(C)C#N)cc2)c2c3cc(-c4cnc5ccccc5c4)ccc3ncc21 gave a remaining activity of 86% (enzyme activity; inhibitor; 10 µM).
Cn1c2c(Cl)c(Cl)ccc2c2cc(N)[nH]c(=O)c21 has a ΔTm of -0.1 °C (thermal stability; DSF; 10 µM).
The remaining activity of CC(C)(C)c1nc2c(s1)c1nc(N)ncc1c1ccc(NS(=O)(=O)c3c(F)cccc3F)c(F)c12 is reported as 92% (enzyme activity; inhibitor; radiometric; 1 µM).
For Cn1c2c(c3ccc(Cl)c(Cl)c31)C(C#N)C1(CCCC1)NC2=O (centres unmarked), the ΔTm was -0.4 °C (thermal stability; DSF; 10 µM).
CCN(CC)CCNC(=O)c1c(C)[nH]c(/C=C2\C(=O)Nc3ccc(F)cc32)c1C has a remaining signal of 25.4% (cell-free assay; 0.5 µM).
